In data set [1] the test system is Rattus norvegicus. Nature of the data set: Inhibition of rat ear edema as percentage change in mean weight (56.03 +/- 1.41 mg) from control group of 55.67+/-1.22 mg at 1.56 ug dose. The data set is classed as functional.
A short description of data set [2]: % stability in krebs buffer after 60 minutes. The data set is classed as physicochemical. The settings on record: Krebs buffer; read-out: Stability. The method, boiled down: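 Test compound, at a final concentration of 30 ug/mL, was spiked into Krebs buffer at 37 °C for 60 min, then quenched with 2 M citric acid. Supernatant was analysed by reversed-phase HPLC with UV detection at 240 nm and an internal standard, in duplicate. The read-out was % compound remaining.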

Data set [3] concerns Rattus norvegicus. Nature of the data set: Inhibition of rat ear edema as percentage change in mean weight (44.05+/-1.18 mg) from control group of 55.67+/-1.22 mg at 100 ug dose. The format is functional.
For data set [4], the system named is Rattus norvegicus. In words: Inhibition of rat ear edema as percentage change in mean weight (50.65 +/- 1.18 mg) from control group of 55.67+/-1.22 mg at 25 ug dose. The format is functional.
The nature of data set [5]: half life in human plasma. The data set is classed as ADME, organism-based. The method in brief: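 Pooled heparinised plasma from 4 volunteers, stored at −20 °C; compound spiked to final 30 ug/mL at 37 °C. Half-life taken from additional time points in this incubation; reaction stopped with 2 M citric acid, samples frozen overnight and centrifuged. Supernatant analysed by reverse-phase HPLC with UV at 240 nm, internal standard dexamethasone or hydrocortisone; duplicates.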

In data set [6] the test system is Rattus norvegicus. Nature of the data set: Inhibition of rat ear edema as percentage change in mean weight (54.86 +/- 1.35 mg) from control group of 55.67+/-1.22 mg at 6.25 ug dose. The format is functional.
A short description of data set [7]: % stability in human plasma after 60 minutes. The format is ADME, organism-based. The settings on record: plasma, read-out: Stability. The method in brief: (§1)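 Pooled heparinized plasma from 4 volunteers was incubated at 37 °C with test compound at a final concentration of 30 ug/mL, with DMSO-only controls. The reaction was stopped with 2 M citric acid at 10 and 60 min, with a zero-time sample. Supernatants were analysed by reversed-phase HPLC at 240 nm against an internal standard, in duplicate, and reported as % compound remaining.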

Data set [8] in a line: % stability in human plasma after 10 minutes. The data set is classed as ADME, organism-based. The note with it: plasma, read-out: Stability. The method, boiled down:
as §1

Data set [9] relates to Rattus norvegicus. Nature of the data set: Inhibition of rat ear edema as percentage change in mean weight (40.57+/-1.10 mg) from control group of 55.67+/-1.22 mg at 4.00 ug dose. The format is functional.
Data set [10] concerns Rattus norvegicus. In words: Inhibition of rat ear edema as percentage change in mean weight (47.21+/-1.49 mg) from control group of 72.25+/-2.24 mg at 0.25 ug dose. The data set is classed as functional.
The subject of data set [11] is Rattus norvegicus. In words: Inhibition of rat ear edema as percentage change in mean weight (39.79+/-0.99 mg) from control group of 55.67+/-1.22 mg at 1.00 ug dose. The format is functional.
In data set [12] the test system is Rattus norvegicus. In words: Inhibition of rat ear edema as percentage change in mean weight (64.86+/-2.70 mg) from control group of 72.25+/-2.24 mg at 0.06 microg dose. The format is functional.
In data set [13] the test system is Rattus norvegicus. In words: Inhibition of rat ear edema as percentage change in mean weight (44.71+/-1.53 mg) from control group of 72.25+/-2.24 mg at 1.00 ug dose. The data set is classed as functional.
Data set [14] concerns Rattus norvegicus. In words: Inhibition of rat ear edema as percentage change in mean weight (44.39+/-2.26 mg) from control group of 72.25+/-2.24 mg at 4.00 ug dose. The format is functional.
The test system of data set [15] is Rattus norvegicus. In words: Inhibition of rat ear edema as percentage change in mean weight (45.29+/-1.16 mg) from control group of 55.67+/-1.22 mg at 0.25 ug dose. The format is functional.

For orientation: half-life means the time in which the quantity being followed falls by half.

Consider `CC1(C)O[C@@H]2CC3C4C[C@H](F)C5=CC(=O)C=C[C@]5(C)[C@@]4(F)[C@@H](O)C[C@]3(C)[C@]2(SC2CCOC2=O)O1` (stereo not given in full), for which the Decrease is 0% in data set [1], 20.9% in data set [3], 9.01% in [4] and 1.46% in data set [6]. Moreover, the remaining at 1 h in data set [2] is 74%; in data set [7] it was 0%. In data set [5], this molecule showed a half-life of 4 min. Also, the remaining at 10 min in data set [8] is 24%.

On to `CCC(=O)O[C@]1(C(=O)SCF)[C@H](C)C[C@H]2[C@@H]3C[C@H](F)C4=CC(=O)C=C[C@]4(C)[C@@]3(F)[C@@H](O)C[C@@]21C` [FLUTICASONE PROPIONATE], for which the Decrease in data set [9] was 27.1%; in [10] it was 34.7%; in [11] it was 28.5%; in data set [12] it was 10.23%; in data set [13], 38.1%; in data set [14], 38.6%. In addition, the Decrease in data set [15] was found to be 18.6%.
